This is an account of results in ChEMBL document CHEMBL4270616, “Asymmetrical meta-methoxylated diarylpentanoids: Rational design, synthesis and anti-cancer evaluation in-vitro” (Eur J Med Chem, 2018).

Experiment [1] deals with SW-620. The experiment is described as follows: Anticlonogenic activity against human SW620 cells assessed as colony formation at 1.25 uM after 10 days by crystal violet staining based imaging analysis (reference value: 100%). Type of experiment: functional. Put shortly:
(§1)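 SW620 cells seeded at 1000 cells/well in DMEM, left overnight at 37°C, 5% CO2, then exposed to compound for ten days with drug-containing medium renewed every three days. Cells were PBS-washed, fixed in 4% paraformaldehyde for 15 min, stained with 0.5% (w/v) crystal violet for 10 min, air-dried, photographed, and colonies quantified by image analysis.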

The test system of experiment [2] is SW-620. The experiment is described as follows: Cell cycle arrest in human SW620 cells assessed as decrease in G0/G1 phase after 24 hrs by propidium iodide staining based flow cytometry. Type of experiment: functional.
Experiment [3] deals with SW-620. The experiment in a line: Induction of apoptosis in human SW620 cells assessed as necrotic cells at 1.25 uM after 24 hrs by Annexin V-FITC/propidium iodide staining based flow cytometry (reference value: 0.15%). Format: functional.
The subject of experiment [4] is SW-620. The experiment in a line: Cell cycle arrest in human SW620 cells assessed as accumulation at G2/M phase at 2.5 uM after 24 hrs by propidium iodide staining based flow cytometry (reference value: 19%). Format: functional. On the technique in general: A flow cytometer gives signals particle by particle.
In experiment [5] the test system is SW-620. The experiment in a line: Anticlonogenic activity against human SW620 cells assessed as colony formation at 2.5 to 5 uM after 10 days by crystal violet staining based imaging analysis (reference value: 100%). Format: functional. The method in brief: as §1
The subject of experiment [6] is SW-620. The experiment is described as follows: Cytotoxicity against human SW620 cells after 72 hrs by MTT assay. Type of experiment: functional, cell-based. Particulars: SW-620, 72 h. The method in brief: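 Tumour lines kept in DMEM with 10% FBS and 1% penicillin/streptomycin at 37°C, 5% CO2. Seeded at 1500-5000 cells/well by doubling time and size, 24 h, then compound in DMSO-containing medium (final DMSO 0.1%) for 72 h. MTT (5 mg/mL) 4 h at 37°C, DMSO solubilisation, absorbance at 570 nm.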
In general terms: Tetrazolium assays rely on reduction of a dye to a coloured formazan, in cell work by metabolically active cells.

Experiment [7] relates to SW-620. The experiment in a line: Induction of apoptosis in human SW620 cells assessed as late apoptotic cells at 2.5 uM after 48 hrs by Annexin V-FITC/propidium iodide staining based flow cytometry (reference value: 0.2%). Type of experiment: functional.
Experiment [8] relates to SW-620. The experiment in a line: Induction of apoptosis in human SW620 cells assessed as necrotic cells at 2.5 uM after 72 hrs by Annexin V-FITC/propidium iodide staining based flow cytometry (reference value: 0.27%). Format: functional.
The test system of experiment [9] is SW-620. The experiment in a line: Induction of apoptosis in human SW620 cells assessed as necrotic cells at 10 uM after 72 hrs by Annexin V-FITC/propidium iodide staining based flow cytometry (reference value: 0.27%). Type of experiment: functional.
For experiment [10], the system named is SW-620. The experiment is described as follows: Induction of apoptosis in human SW620 cells assessed as live cells at 1.25 uM after 24 hrs by Annexin V-FITC/propidium iodide staining based flow cytometry (reference value: 97.03%). Type of experiment: functional.
For experiment [11], the system named is SW-620. The experiment in a line: Induction of apoptosis in human SW620 cells assessed as necrotic cells at 5 uM after 72 hrs by Annexin V-FITC/propidium iodide staining based flow cytometry (reference value: 0.27%). Format: functional.

Structures are written as SMILES.

Broadly, the IC50 is the midpoint of a concentration-inhibition curve. A lower IC50 goes with higher potency.

For the molecule `COc1ccc(/C=C2\CCC/C(=C\c3cc(OC)c(OC)c(OC)c3)C2=O)cc1OC`, the Activity in [1] is 0.5%; in [2], “Dose-dependent effect”; in [3], 0.35%; in [4], 50%; in experiment [5], 0%; in experiment [7], 6.7%. Further, the Activity is 1.36% in experiment [8], 0.24% in experiment [9], 89.83% in [10] and 0.33% in experiment [11]. In addition, in [6], half-maximal inhibition (IC50) required 1.8 µM.
Take `COc1ccc(/C=C2\CCC/C(=C\c3cccc(O)c3)C2=O)cc1OC`: the Activity was 0.8% in [1]; “Dose-dependent effect” in experiment [2]; 0.17% in experiment [3]; 49% in experiment [4]; 0% in [5]; 3.83% in experiment [7]. Also, the Activity was found to be 0.78% in [8], 0.22% in experiment [9], 96.2% in [10] and 1.23% in experiment [11]. This molecule also came in with a half-maximal inhibitory concentration (IC50) in experiment [6] of 1.9 µM.
